{"data": "Results pooled from the literature", "gyrB": "DNA gyrase subunit B (gyrB, Escherichia coli, UniProt P0AES6)", "CA9": "Carbonic anhydrase 9 (CA9, Homo sapiens, UniProt Q16790)", "Adora1": "Adenosine receptor A1 (Adora1, Rattus norvegicus, UniProt P25099)", "Melanocortin receptor 5": "Melanocortin receptor 5 (Mus musculus, UniProt P41149)", "PKN1": "Serine/threonine-protein kinase N1 (PKN1, Homo sapiens, UniProt Q16512)"}
{"target": "gyrB", "observed": "binding", "technique": "ITC", "measurement": "Kd", "result": "23 nM", "Compound": "CNc1cccc2cc(C(=O)NCCc3cccc(C(=O)O)c3)c(=O)[nH]c12"}
{"target": "Peroxisome proliferator-activated receptor alpha (Ppara, Mus musculus, UniProt P23204)", "observed": "reporter gene", "mode": "agonist", "technique": "luciferase", "measurement": "EC50", "result": "111000 nM", "Compound": "Cc1ccc(C)c(OCCCC(C)(C)C(=O)O)c1"}
{"target": "NUAK family SNF1-like kinase 2 (NUAK2, Homo sapiens, UniProt Q9H093)", "observed": "cell-free assay", "setting": "lysate", "measurement": "Kd", "result": "23300 nM", "Compound": "CCCN1CCN(c2ccc(-c3cncc(Cl)c3N3CCC4(CCNC4=O)CC3)cc2)CC1"}
{"target": "CA9", "observed": "enzyme activity", "mode": "inhibitor", "measurement": "IC50", "result": "1200 nM", "Compound": "NS(=O)(=O)c1cc(CNC(=O)N(Cc2ccc(O)cc2)CC2CC2)ccc1F"}
{"target": "RNA-binding protein 14 (Homo sapiens, UniProt Q96PK6)", "observed": "binding", "setting": "lysate", "measurement": "Kd", "result": "32 nM", "Compound": "Cc1cc2nc3c(=O)[nH]c(=O)nc-3n(C[C@H](O)[C@H](O)[C@H](O)COP(=O)(O)OP(=O)(O)OC[C@H]3O[C@@H](n4cnc5c(N)ncnc54)[C@H](O)[C@@H]3O)c2cc1C"}
{"target": "CA9", "observed": "enzyme activity", "mode": "inhibitor", "measurement": "IC50", "result": "7880 nM", "Compound": "Cc1ccc(S(N)(=O)=O)c(C(=O)Nc2ccc(NC(=O)NCC3CCCO3)cc2)c1 (centres unmarked)"}
{"target": "Adora1", "observed": "ligand displacement", "technique": "radioligand", "setting": "cell membranes", "measurement": "Ki", "result": "0.28 µM", "Compound": "CCCCN1CCCn2c1nc1c2c(=O)n(CCC)c(=O)n1CCC"}
{"target": "Melanocortin receptor 5", "observed": "reporter gene", "mode": "agonist", "measurement": "EC50", "result": "13500 nM", "Compound": "N=C(N)NCCC[C@H](NC(=O)[C@H](CC(=O)O)NC(=O)[C@H](Cc1c[nH]c2ccccc12)NC(=O)[C@H](CCCNC(=N)N)NC(=O)[C@@H](N)Cc1ccccc1)C(=O)N[C@@H](Cc1ccccc1)C(=O)NCC(=O)O"}
{"target": "Adora1", "observed": "ligand displacement", "technique": "radioligand", "setting": "cell membranes", "measurement": "Ki", "result": "> 25 µM", "Compound": "CCCCCC(C)N1CCCn2c1nc1c2c(=O)n(C)c(=O)n1C (centres unmarked)"}
{"target": "CA9", "observed": "enzyme activity", "mode": "inhibitor", "measurement": "IC50", "result": "60 nM", "Compound": "Cc1cc(C)cc(C(=O)N2CCCC(C(=O)N(C)C(C)c3ccc(S(N)(=O)=O)cc3)C2)c1 (centres unmarked)"}
{"target": "Melanocortin receptor 5", "observed": "reporter gene", "mode": "agonist", "measurement": "EC50", "result": "10 nM", "Compound": "CCCC[C@H](NC(=O)[C@@H](NC(=O)[C@@H](N)Cc1ccc(O)cc1)C(C)C)C(=O)NCC(=O)N[C@@H](Cc1c[nH]cn1)C(=O)N[C@@H](Cc1ccccc1)C(=O)N[C@@H](CCCNC(=N)N)C(=O)N[C@H](Cc1c[nH]c2ccccc12)C(=O)N[C@@H](CC(=O)O)C(=O)N[C@@H](CCCNC(=N)N)C(=O)N[C@@H](Cc1ccccc1)C(=O)NCC(=O)O"}
{"target": "CA9", "observed": "enzyme activity", "mode": "inhibitor", "measurement": "IC50", "result": "12.9 nM", "Compound": "Cn1cc(-c2ccc(N3CCN(C(=O)c4ccc(S(N)(=O)=O)c(Br)c4)CC3)c3cc[nH]c23)nn1"}
{"target": "Adora1", "observed": "ligand displacement", "technique": "radioligand", "setting": "cell membranes", "measurement": "Ki", "result": "> 25 µM", "Compound": "CC(C)N1CCCn2c1nc1c2c(=O)n(C)c(=O)n1C"}
{"target": "Melanocortin receptor 5", "observed": "reporter gene", "mode": "agonist", "measurement": "EC50", "result": "130 nM", "Compound": "CSCC[C@H](NC(=O)[C@@H](NC(=O)[C@@H](N)Cc1ccc(O)cc1)C(C)C)C(=O)NCC(=O)N[C@@H](Cc1c[nH]cn1)C(=O)N[C@@H](Cc1ccccc1)C(=O)N[C@@H](CCCNC(=N)N)C(=O)N[C@@H](Cc1c[nH]c2ccccc12)C(=O)N[C@@H](CC(=O)O)C(=O)N[C@@H](CCCNC(=N)N)C(=O)N[C@@H](Cc1ccccc1)C(=O)O"}
{"target": "CA9", "observed": "enzyme activity", "mode": "inhibitor", "measurement": "IC50", "result": "37.2 nM", "Compound": "NS(=O)(=O)c1ccc(NC(=S)N2CCN(C(=O)c3ccco3)CC2)cc1"}
{"target": "gyrB", "observed": "binding", "technique": "ITC", "measurement": "Kd", "result": "23 nM", "Compound": "CNc1cccc2cc(C(=O)Nc3cccc(C(=O)O)c3)c(=O)[nH]c12"}
{"target": "Phosphatidylethanolamine-binding protein 1 (Homo sapiens, UniProt P30086)", "observed": "binding", "measurement": "Kd", "result": "35800 nM", "Compound": "CO[C@@]1(NC(=O)C2SC(=C(C(N)=O)C(=O)O)S2)C(=O)N2C(C(=O)O)=C(CSc3nnnn3C)CS[C@@H]21 (some centres unmarked)"}
{"target": "Melanocortin receptor 5", "observed": "reporter gene", "mode": "agonist", "measurement": "EC50", "result": "73 nM", "Compound": "CSCC[C@H](NC(=O)[C@@H](NC(=O)[C@@H](N)Cc1ccc(O)cc1)C(C)C)C(=O)NCC(=O)N[C@@H](Cc1c[nH]cn1)C(=O)N[C@@H](Cc1ccccc1)C(=O)N[C@@H](CCCNC(=N)N)C(=O)N[C@@H](Cc1c[nH]c2ccccc12)C(=O)N[C@@H](CC(=O)O)C(=O)O"}
{"target": "Adora1", "observed": "ligand displacement", "technique": "radioligand", "setting": "cell membranes", "measurement": "Ki", "result": "> 25 µM", "Compound": "CCCC(C)N1CCCn2c1nc1c2c(=O)n(C)c(=O)n1C (centres unmarked)"}
{"target": "gyrB", "observed": "binding", "technique": "ITC", "measurement": "Kd", "result": "9.3 nM", "Compound": "CNc1cccc2cc(C(=O)NCc3ccc(C(=O)O)cc3)c(=O)[nH]c12"}
{"target": "PKN1", "observed": "enzyme activity", "mode": "inhibitor", "measurement": "IC50", "result": "155 nM", "Compound": "O=S(=O)(NCCNC/C=C/c1ccc(Br)cc1)c1cccc2cnccc12"}
{"target": "gyrB", "observed": "binding", "technique": "ITC", "measurement": "Kd", "result": "3900 nM", "Compound": "CN(Cc1ccc(C(=O)O)cc1NC(=O)c1cc2ccccc2[nH]c1=O)C1CCCCC1"}
{"target": "Melanocortin receptor 5", "observed": "reporter gene", "mode": "agonist", "measurement": "EC50", "result": "> 100000 nM", "Compound": "N=C(N)NCCC[C@H](NC(=O)[C@H](CC(=O)O)NC(=O)[C@@H](N)Cc1c[nH]c2ccccc12)C(=O)N[C@@H](Cc1ccccc1)C(=O)NCC(=O)O"}
{"target": "Metabotropic glutamate receptor 4 (GRM4, Homo sapiens, UniProt Q14833)", "observed": "calcium signal", "mode": "agonist", "measurement": "EC50", "result": "> 10000 nM", "Compound": "O=C(Nc1ccc(N2C(=O)c3ccccc3C2=O)c(Cl)c1)c1ncccc1Cl"}
{"target": "CA9", "observed": "enzyme activity", "mode": "inhibitor", "measurement": "IC50", "result": "70.8 nM", "Compound": "CNC(=O)c1cccc2oc(C(=O)NC3CCCN(CC(=O)Nc4ccc(S(N)(=O)=O)cc4)C3)cc12 (centres unmarked)"}
{"target": "Melanocortin receptor 5", "observed": "reporter gene", "mode": "agonist", "measurement": "EC50", "result": "1100 nM", "Compound": "CSCC[C@H](NC(=O)[C@@H](N)Cc1ccc(O)cc1)C(=O)N[C@@H](Cc1c[nH]cn1)C(=O)N[C@@H](Cc1ccccc1)C(=O)N[C@@H](CCCNC(=N)N)C(=O)N[C@@H](Cc1c[nH]c2ccccc12)C(=O)N[C@@H](Cc1ccccc1)C(=O)O"}
{"target": "CA9", "observed": "enzyme activity", "mode": "inhibitor", "measurement": "IC50", "result": "155 nM", "Compound": "Cc1nn(-c2ccccc2)c(C)c1C1COCCN1C(=O)c1ccc(Cl)c(S(N)(=O)=O)c1 (centres unmarked)"}
{"target": "gyrB", "observed": "binding", "technique": "ITC", "measurement": "Kd", "result": "730 nM", "Compound": "O=C(O)c1ccc(NC(=O)c2cc3ccccc3[nH]c2=O)cc1"}
{"target": "Lymphocyte antigen 6K (Homo sapiens, UniProt Q17RY6)", "observed": "binding", "technique": "SPR", "measurement": "Kd", "result": "4700 nM", "Compound": "CCS(=O)(=O)Nc1ccc(Nc2c3ccccc3nc3cc(NC(=O)CCCC[C@@H]4SC[C@@H]5NC(=O)N[C@@H]54)ccc23)c(OC)c1"}
{"target": "CA9", "observed": "enzyme activity", "mode": "inhibitor", "measurement": "IC50", "result": "38.9 nM", "Compound": "Cc1cc(C(=O)Nc2ccccc2C(=O)NCc2cn(C)nn2)c(C)n1Cc1ccc(S(N)(=O)=O)cc1"}
{"target": "Tyrosine-protein kinase HCK (HCK, Homo sapiens, UniProt P08631)", "observed": "binding", "technique": "competition with immobilised ligand", "measurement": "Kd", "result": "18 nM", "Compound": "Cc1cnc(-c2ccc(-c3ccc(NC(=O)Nc4c(F)cc(F)cc4F)cc3F)c3c2C(=O)NC3)[nH]1"}
{"target": "Melanocortin receptor 5", "observed": "reporter gene", "mode": "agonist", "measurement": "EC50", "result": "> 100000 nM", "Compound": "N=C(N)NCCC[C@H](N)C(=O)N[C@@H](Cc1ccccc1)C(=O)NCC(=O)O"}
{"target": "PKN1", "observed": "enzyme activity", "mode": "inhibitor", "measurement": "IC50", "result": "129 nM", "Compound": "CN(c1ccccc1CNc1nc(Nc2ccc3c(c2)CC(=O)N3)ncc1C(F)(F)F)S(C)(=O)=O"}
{"target": "Melanocortin receptor 5", "observed": "reporter gene", "mode": "agonist", "measurement": "EC50", "result": "710 nM", "Compound": "CSCC[C@H](NC(=O)[C@@H](NC(=O)[C@@H](N)Cc1ccc(O)cc1)C(C)C)C(=O)NCC(=O)N[C@@H](Cc1c[nH]cn1)C(=O)N[C@@H](Cc1ccccc1)C(=O)N[C@@H](CCCNC(=N)N)C(=O)N[C@@H](Cc1c[nH]c2ccccc12)C(=O)O"}
{"target": "Adora1", "observed": "ligand displacement", "technique": "radioligand", "setting": "cell membranes", "measurement": "Ki", "result": "> 25 µM", "Compound": "CC(C)CC(C)N1CCCn2c1nc1c2c(=O)n(C)c(=O)n1C (centres unmarked)"}
